According to ChEMBL document CHEMBL4041534, “Treatment of Sepsis Pathogenesis with High Mobility Group Box Protein 1-Regulating Anti-inflammatory Agents” (J Med Chem, 2017):
Numbering of substitutions follows the chain as printed. Converted amounts (≈) assume the structure as drawn. The source made the active and inactive calls. No cut-off for these calls is given here.

How the values were obtained:
[1] = biological target: T1, High mobility group protein B1 (Mus musculus) (UniProt P63158); test: Inhibition of HMGB1 translocation from nucleus to cytosol in LPS-stimulated mouse RAW264.7 cells assessed as inhibition of NO release at 10 uM measured after 24 hrs by Griess assay relative to control
T1 sequence (whole entry): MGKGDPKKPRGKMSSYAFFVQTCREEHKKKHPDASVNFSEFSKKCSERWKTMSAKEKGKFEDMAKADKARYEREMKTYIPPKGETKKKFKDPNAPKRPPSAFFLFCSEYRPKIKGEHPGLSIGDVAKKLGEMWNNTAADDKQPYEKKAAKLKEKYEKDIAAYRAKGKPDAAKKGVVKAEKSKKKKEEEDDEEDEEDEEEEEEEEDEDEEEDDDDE
How it was run: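 Raw264.7 cells, seeded 1 day earlier, were moved to serum-free DMEM and exposed to 100 ng/mL LPS with 10 μM compound for 24 h. Supernatant NO was measured with Griess reagent (sulfanilamide/N-(1-naphthyl)ethylenediamine/phosphoric acid) at room temperature, absorbance 548 nm. Inhibition was set against LPS+DMSO wells, blank-corrected, with four control wells. At least three independent experiments.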

[2] = Cytotoxicity against mouse RAW264.7 cells assessed as cell viability at 10 uM in presence of LPS measured after 24 hrs by WST assay relative to control; format: cell-based; conditions: read-out: Activity
How it was run: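 Raw264.7 cells, seeded 1 day earlier, were washed into serum-free DMEM and given 100 ng/mL LPS plus compound (10 μM) for 24 h. After the supernatant was removed, wells were refilled with 10% FBS DMEM and WST reagent was added for 20 min at 37 °C. Absorbance was read at 450 nm, and viability is relative to vehicle. At least three independent experiments.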

[3] = biological target: T1, High mobility group protein B1 (Mus musculus); test: Inhibition of HMGB1 translocation from nucleus to cytosol in LPS-stimulated mouse RAW264.7 cells assessed as inhibition of TNF-alpha production at 10 uM measured after 4 hrs by ELISA relative to control
How it was run: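 Raw264.7 cells in serum-free DMEM were treated with 100 ng/mL LPS and 10 μM compound (final). After 4 h, medium was diluted in 1% BSA/PBS and secreted TNF-α was quantified by ELISA against a standard curve of TNF-α protein. Inhibition is relative to control. At least three independent experiments.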

RAW264.7 = test: Cytotoxicity against mouse RAW264.7 cells assessed as reduction in cell viability at >10 uM in presence of LPS measured after 24 hrs by WST assay; format: cell-based; conditions: raw264.7, 24 h
[4] = biological target: T1, High mobility group protein B1 (Mus musculus); test: Inhibition of HMGB1 nuclear translocation in LPS-stimulated mouse RAW264.7 cells at 20 uM pretreated for 1 hr followed by LPS-induction measured after 2 hrs by Hoechst 33342/TRITC staining based immunofluorescence microscopic method
How it was run: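 Raw264.7 cells on chambered coverglass were pretreated with 20 μM compound for 1 h, then given 500 ng/mL LPS for 2 h. Cells were fixed in 4% paraformaldehyde, permeabilized with methanol at −20 °C, blocked with 2% BSA, and stained with anti-HMGB1 plus TRITC secondary and Hoechst 33342. Imaged by deconvolution fluorescence microscopy. At least three independent experiments.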

[5] = biological target: T1, High mobility group protein B1 (Mus musculus); test: Inhibition of HMGB1 nuclear translocation in LPS-stimulated mouse RAW264.7 cells assessed as inhibition of IL-6 production at 10 uM pretreated for 1 hr followed by LPS-induction by Western blot analysis
How it was run: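 Raw264.7 cells were pretreated with 10 μM compound for 1 h, then given 100 ng/mL LPS. IL-6 released into the culture medium was detected by Western blot with ECL chemiluminescence, DMSO as control. At least three independent experiments.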

[6] = Equilibrium aqueous solubility of the compound by microsol method; format: physicochemical
How it was run: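 Equilibrium aqueous solubility by the μsol method. Mean ± SD, n = 3.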

[7] = Stability in mouse liver microsomes assessed as compound remaining preincubated for 5 mins followed by NADPH addition measured after 30 mins LC/MS/MS method; format: ADME, microsome; conditions: read-out: Stability
How it was run: (§1)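 Compounds were incubated with human or mouse liver microsomes in 100 mM potassium phosphate, pH 7.4, at 37 °C for 5 min. NADPH regenerating solution was added, and the reaction was stopped at 30 min with ice-cold acetonitrile containing imipramine internal standard. Percent remaining was measured by LC/MS/MS. Mean ± SD, n = 3.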

Mus musculus [8] = test: Anti-inflammatory activity in C57BL/6(B6) mouse model of CLP-induced sepsis assessed as survival rate at 10 mg/kg, ip administered daily for 21 days starting from 1 hr prior to CLP-induction (reference value: 10 %); format: functional
[9] = Stability in human liver microsomes assessed as compound remaining preincubated for 5 mins followed by NADPH addition measured after 30 mins LC/MS/MS method; format: ADME, microsome; conditions: read-out: Stability; how it was run: as §1
[10] = biological target: MAP kinase p38 (Mus musculus) (UniProt P47811+O08911+Q9WUI1+Q9Z1B7); test: Inhibition of MAPK p38 phosphorylation at Thr180/Tyr182 resdiues in LPS-stimulated mouse RAW264.7 cells at 20 uM pretreated followed by LPS-induction by Western blot analysis
How it was run: (§2)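 Raw264.7 cells were pretreated with 20 μM compound, then stimulated with 100 ng/mL LPS, with DMSO as control. Lysates in RIPA buffer with protease and phosphatase inhibitors were normalized by BCA and run on SDS-PAGE/Western blot for phospho-p38, JNK and ERK, with GAPDH as loading control. Detection by ECL, and band intensities were quantified. At least three independent experiments.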

Mus musculus [11] = organism: Mus musculus; test: Inhibition of JNK phosphorylation at Thr183/Tyr185 resdiues in LPS-stimulated mouse RAW264.7 cells at 20 uM pretreated followed by LPS-induction by Western blot analysis; how it was run: as §2
Mus musculus [12] = test: Anti-inflammatory activity in C57BL/6(B6) mouse model of CLP-induced sepsis assessed as decrease in serum IL-6 level at 10 mg/kg, ip administered daily for 21 days starting from 1 hr prior to CLP-induction by ELISA; format: functional, organism-based
How it was run: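 Serum IL-6 measured by sandwich ELISA. Blood was taken from CLP-induced C57BL/6 mice 24 h after surgery. Plates coated with anti-IL-6 mAb overnight at 4 °C and blocked with 1% BSA/PBS; serum incubated overnight at 4 °C. Detection used biotinylated anti-IL-6 and streptavidin-HRP, TMB development and absorbance at 450 nm. Run in triplicate, three independent repeats.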

Mus musculus [13] = organism: Mus musculus; test: Inhibition of NF-kappaB p65 nuclear translocation in LPS-stimulated mouse RAW264.7 cells at 20 uM pretreated followed by LPS-induction by Hoechst 33342/TRITC staining based immunofluorescence microscopic method
How it was run: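 NF-κB p65 immunofluorescence in Raw264.7 cells pretreated with 20 μM compound, then stimulated with 500 ng/mL LPS. Fixation was 4% paraformaldehyde, methanol permeabilization at −20 °C, and BSA blocking. Cells were stained with anti-p65 plus TRITC secondary and Hoechst 33342 nuclear stain, then imaged by deconvolution microscopy. At least three independent experiments.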

[14] = biological target: T2, High mobility group protein B1 (Homo sapiens) (UniProt P09429); test: Inhibition of ICM-BP binding to recombinant human HMGB1 assessed as reduction in Cy5-azide incorporation pretreated for 60 mins followed by ICM-BP addition for 20 mins and subsequent UV light irradiation for 5 mins by fluorescence assay
T2 sequence (whole entry): T1 sequence (whole entry) with D189E, E202D
How it was run: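 Purified HMGB1 (1 μg in water) was pretreated with competitor for 60 min, with DMSO held at 0.8% final. ICM-BP (5 μM) was then added for 20 min, followed by 365 nm UV for 5 min on ice. Cy5-azide was attached by click reaction, then samples were run on 12.5% SDS-PAGE and in-gel fluorescence scanned. Competitor was dosed in a graded series.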

Mus musculus [15] = organism: Mus musculus; test: Inhibition of ERK phosphorylation in LPS-stimulated mouse RAW264.7 cells at 20 uM pretreated followed by LPS-induction by Western blot analysis; how it was run: as §2

SMILES	inhibition [1]	inhibition [3] [%]	viability at 24 h, 10 µM [2] [%]	further results
CC1(C)Oc2cc(O)ccc2C2C1=CCn1c(=O)n(-c3ccc(C(F)(F)F)cc3)c(=O)n12 (stereo unspecified)	85%		106	Activity (RAW264.7): Toxic
CC1(C)Oc2cc(O)ccc2C2C1=CCn1c(=O)n(C3CCCCC3)c(=O)n12 (stereo unspecified)	63%		117	
CC1(C)Oc2cc(O)ccc2C2C1=CCn1c(=O)n(-c3ccc(C(C)(C)C)cc3)c(=O)n12 (stereo unspecified)	99%		105	Activity (RAW264.7): Toxic
CC1(C)Oc2cc(O)ccc2C2C1=CCn1c(=O)n(-c3ccc4c(c3)OCO4)c(=O)n12 (stereo unspecified)	92%	46	121	inhibition [4]: Active; inhibition [5]: Active
CC(=O)c1ccc(-n2c(=O)n3n(c2=O)C2C(=CC3)C(C)(C)Oc3cc(O)ccc32)cc1 (stereo unspecified)	93%	68	111	solubility thermodynamic [6]: 162 µg/mL (≈ 387 µM); remaining at 0.5 h [7]: 2.46%; inhibition [4]: Active; survival at 10 mg/kg (Mus musculus [8]): 74%; remaining at 0.5 h [9]: 30.2%; inhibition [10]: Active; inhibition (Mus musculus [11]): Active; Activity (Mus musculus [12]): Active; inhibition (Mus musculus [13]): Active; inhibition [14]: Dose-dependent effect; inhibition [5]: Active; inhibition (Mus musculus [15]): Active

Continued, in another order:

inhibition [1]	inhibition [3] [%]	SMILES	viability at 24 h, 10 µM [2] [%]	further results
inactive		CC1(C)Oc2cc(O)ccc2C2C1CCn1c(=O)n(-c3ccccc3)c(=O)n12 (stereo unspecified)		
83%		CC1(C)Oc2ccccc2C2C1=CCn1c(=O)n(-c3ccccc3)c(=O)n12 (stereo unspecified)		
66%		COc1ccccc1-n1c(=O)n2n(c1=O)C1C(=CC2)C(C)(C)Oc2cc(O)ccc21 (stereo unspecified)	115	
96%	38	COc1cccc(-n2c(=O)n3n(c2=O)C2C(=CC3)C(C)(C)Oc3cc(O)ccc32)c1 (stereo unspecified)	118	
inactive		CC1(C)Oc2cc(O)ccc2C2C1C=Cn1c(=O)n(-c3ccccc3)c(=O)n12 (stereo unspecified)		
36%		CC(=O)N1CCC2(CC1)Oc1cc(O)ccc1C1C2=CCn2c(=O)n(-c3ccccc3)c(=O)n21 (stereo unspecified)		
47%		CCCN1CCC2(CC1)Oc1cc(O)ccc1C1C2=CCn2c(=O)n(-c3ccccc3)c(=O)n21 (stereo unspecified)		
87%	44	CC1(C)Oc2cc(O)ccc2C2C1=CCn1c(=O)n(-c3ccc(F)cc3)c(=O)n12 (stereo unspecified)	109	
